Screens deposited in PubChem by several laboratories.
Rows were chosen to be rich in hits. Some 3.2% of all compounds tested hit in one or more screens of this group.
UBC13 inh: blocks human UBC13 polyubiquitin chain formation; actives 0.47% (n = 330,000); AID 485273; TR-FRET; inhibition, % at 20 µM; in the data active = inhibition above about 45%, passing the limit was not always enough; inconclusive = no clear call, values can overlap the other calls
Target sequence (P61088 whole entry, looked up): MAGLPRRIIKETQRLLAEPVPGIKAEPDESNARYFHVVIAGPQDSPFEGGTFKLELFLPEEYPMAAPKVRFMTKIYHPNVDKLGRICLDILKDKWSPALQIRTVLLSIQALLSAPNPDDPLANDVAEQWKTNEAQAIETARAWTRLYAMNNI
Apaf1 inhib: inhibitors of human Apaf-1 apoptosome; O14727; reconstituted apoptosome caspase-3 activity, DEVD-Rh110 fluorescence; inhibition, % at 20 µM; actives 0.71% (n = 330,000); AID 489030; active = inhibition of at least 40% at 20 µM;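 note: plate controls were DMSO wells for no effect and DEVD-CHO caspase inhibitor wells for full effect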
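detection = Rh110 fluorescence intensity | test system = biochemical Apaf-1 apoptosome reconstitution | also added = cytochrome c and DEVD-Rh110 substrate | schedule = 30 min plus 50 min, RT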
MEKK3 PB1 HTS: modulators (inhibitors or enhancers) of MEK5 binding to human MEKK3 PB1 domain. Q99759. bead-based flow cytometry, Alexa488-MEK5 binding to MEKK3; actives lie on both sides; 0 = blocked by unlabeled MEK5, 100 = vehicle. binding response (% of control), % at 10 µM. actives 1.4% (n = 290,000). AID 1529;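 active = binding response more than 3 SD above or below the average of its plate-row segment, actives on both sides; inconclusive = wells at one plate position flagged as instrument error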;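 note: Alexa488 bead fluorescence after subtracting the streptavidin-only scavenger bead signal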
MEKK2wt PB1 HTS: raises or lowers MEK5 binding to wildtype human MEKK2 PB1 domain; Q9Y2U5; bead flow cytometry, Alexa488-MEK5 binding to MEKK2 WT; actives lie on both sides; binding response (% of control), % at 10 µM; actives 1.1% (n = 290,000); AID 1531; in the data active = binding response below about 67% or above about 130%; inconclusive = no clear call, values can overlap the other calls; inactive = in between
MEKK2 mut-MEK5: signal of MEK5 binding to mutant human MEKK2 PB1 domain; bead flow cytometry, Alexa488-MEK5 binding to MEKK2 mutant; percent response, % at 10 µM; actives 0.35% (n = 290,000); AID 1530; in the data active = percent response above about 24%, passing the limit was not always enough
DSG3 Ab inh: blocks pemphigus antibody binding to human desmoglein-3; P32926; DSG3-coupled beads, scFv-anti-DSG3-GFP binding, flow cytometry; active compounds read low; binding (percent of control), % at 10 µM; actives 0.48% (n = 310,000); AID 588358;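 active = binding more than 3 SD below its plate's average and above zero; inconclusive = below that plate limit but binding exactly zero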;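 note: hits lower antibody fragment binding to DSG3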
MEKK2wt confirm: raises or lowers MEK5 binding to wildtype human MEKK2, retest. shares compounds with MEKK3 PB1 HTS. bead flow cytometry, Alexa488-MEK5 binding to MEKK2 WT; actives lie on both sides. binding response (% of control), % at 10 µM. actives 2.4% (n = 5,900). AID 1892; in the data active = binding response below about 16% or above about 210%; inactive = in between
MEKK2mut-MEK5: signal of MEK5 binding to mutant human MEKK2, retest; shares compounds with MEKK3 PB1 HTS; bead flow cytometry, Alexa488-MEK5 binding to MEKK2 mutant; actives 2% (n = 5,900); percent response, % at 10 µM; in the data active = percent response mostly above about 71%, no sharp cut-off; inactive = mostly below about 38%;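 note: higher means compound restores mutant binding toward wildtype level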
MEKK3-MEK5 inh: confirmation of inhibitors of MEK5 binding to human MEKK3. shares compounds with MEKK3 PB1 HTS. actives 1.8% (n = 5,900). binding response (% of control), % at 10 µM. AID 1894. bead flow cytometry, Alexa488-MEK5 binding to MEKK3; active compounds read low;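 active = binding response below 72% of control, or above a set upper limit, though filed actives all read lower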;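 note: 100% = DMSO only wells and 0% = binding blocked by excess unlabeled MEK5; lower values mean stronger disruption of MEK5 binding to MEKK3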
Active calls of the source: *; ? = inconclusive; / = not tested or not shown; [ ] = remark or other dose.

SMILES	UBC13 inh	Apaf1 inhib	MEKK3 PB1 HTS	MEKK2wt PB1 HTS	MEKK2 mut-MEK5	DSG3 Ab inh	MEKK2wt confirm	MEKK2mut-MEK5	MEKK3-MEK5 inh
COc1cc(CCC(=O)Nc2ccc(Br)c(C(F)(F)F)c2)cc(OC)c1OC	17	15	151*	112	0	98	105	1	102
CCOC(=O)Cc1csc(NC(=O)c2ccc(OC)c(OC)c2)n1	3	0	1.0*[inhibitor]	0.0*[inhibitor]	-42	101	96	1	99
O=C(O)c1ccc(/C=N\Nc2ccc(S(=O)(=O)N3CCOCC3)cc2[N+](=O)[O-])cc1	-76	-20	100	101	1	92	/	/	/
O=C(NNc1ccccc1)OCc1ccccc1	/	/	/	/	/	96	/	/	/
COc1ccccc1-c1coc2cc(O)cc(O)c2c1=O	11	-2	97	99	3	103	/	/	/
Clc1ccccc1OCc1nn[nH]n1	-5	-8	131*	118	27	109	107	2	103
Cc1ccc(S(=O)(=O)N(CCCO)CC(O)CON=C2c3ccccc3-c3ccccc32)cc1 (stereo not drawn)	13	18	136*	109	0	85	96	-4	98
COCc1[nH][nH]c(=O)c1C=Nc1ccccc1	-5	-4	/	/	/	/	/	/	/
O=C(NCc1ccccc1)C1CCCC1	-17	3	99	99	0	/	/	/	/
Cc1cc2c(=O)n(Cc3ccco3)c(SCC(=O)NCc3ccco3)nc2s1	-4	3	2.0*[inhibitor]	2.0*[inhibitor]	-21	100	100	11	102
Cc1ccc(NC(=O)N(Cc2cccs2)Cc2cc3cc4c(cc3[nH]c2=O)OCO4)cc1	-14	19	130*	104	0	/	91	-8	96
CCCCC(=O)N(c1ccc(C)c(C)c1)C1C=CS(=O)(=O)C1 (stereo not drawn)	2	-11	1.0*[inhibitor]	-7.0*[inhibitor]	-22	101	99	-5	101
CCOC(=O)N1CCN(S(=O)(=O)N2CCCC(C(=O)NCCCN3CC(C)CC(C)C3)C2)CC1 (stereo not drawn)	-4	-13	105	108	13	108	/	/	/
Clc1ccc(CO/N=C2\CCCc3nonc32)cc1	-3	7	145*	109	1	108	101	-6	105
CSc1ncc(C(=O)Nc2ccc(C(C)=O)cc2)c(-c2ccccc2)n1	-3	9	97	101	-5	103	/	/	/
CSc1cccc(CNC(=O)C2CCC(=O)N(CCc3ccccc3)C2)c1 (stereo not drawn)	/	/	/	/	/	102	/	/	/
CN(C)CCNC(=O)/C(=C/c1ccc(-c2ccc(Cl)cc2)o1)NC(=O)c1ccccc1	/	/	100	111	3	105	/	/	/
CCOc1ccc2c(C)c(C)c(=O)oc2c1OCC	22	-10	94	93	2	101	/	/	/
Cn1c(CCc2ccccc2)n[nH]c1=S	-7	-12	95	95	-7	112	/	/	/
COc1ccc(-c2csc(Nc3ccc(C)cn3)n2)cc1OC	12	-10	143*	142	8	100	111	1	101
COc1ccc(C(=O)NCC(=O)OCC(=O)NCc2ccc3c(c2)OCO3)cc1	-16	-2	/	/	/	131	/	/	/
C=CCNC(=S)Nc1ccccc1	-2	-3	79*[inhibitor]	77	-13	103	99	-6	98
COc1ccccc1CNC(=O)c1cccnc1	5	-8	112	115	14	113	/	/	/
CCOc1cc(C2NN=C(c3ccccc3)S2)ccc1OCc1ccc(F)cc1 (stereo not drawn)	4	12	0.0*[inhibitor]	0.0*[inhibitor]	-16	102	97	-7	95
NC(=O)CCn1c(C(=O)c2cccc([N+](=O)[O-])c2)c2ccccc2[n+]1[O-]	6	-4	103	97	-3	102	/	/	/
SMILES	UBC13 inh	Apaf1 inhib	MEKK3 PB1 HTS	MEKK2wt PB1 HTS	MEKK2 mut-MEK5	DSG3 Ab inh	MEKK2wt confirm	MEKK2mut-MEK5	MEKK3-MEK5 inh
c1cc2c3c(cccc3c1)NC1(CCCCC1)N2	-21	22	102	104	3	89	/	/	/
CCCC(=O)C1=C(O)C(C(=O)OC)C(C)(C)CC1=NCCc1ccc(OC)c(OC)c1 (stereo not drawn)	-2	-3	72*[inhibitor]	83	-7	101	106	5	105
COc1ccc(NS(=O)(=O)c2cc([N+](=O)[O-])ccc2N/N=C/c2c(C)[nH]c3ccccc23)cc1	/	/	/	/	/	116	/	/	/
CCN(CC(=O)Nc1c(F)cccc1F)C(=O)c1ccc(OCc2c(C)noc2C)cc1	-10	1	/	/	/	/	/	/	/
CC(C)c1ccc(NC2CCCN(C(=O)CSc3nncn3C)C2)cc1 (stereo not drawn)	-3	-2	102	100	0	94	/	/	/
CCC(c1nnnn1Cc1ccc2c(c1)OCO2)N1CCN(CC)CC1 (stereo not drawn)	-6	-10	131*	122	5	100	99	1	102
C=C(C)CN=c1scc(C)n1/N=C/c1ccco1	-12	6	77*[inhibitor]	85	-9	105	73	-11	73
N#C/C(=C\c1ccc(C#N)cc1)C(=O)N1CCCC1	2	-16	71*[inhibitor]	88	-3	113	103	5	101
O=C(c1ccco1)N1N=C(c2ccccc2O)CC1c1cccs1 (stereo not drawn)	/	/	/	/	/	100	/	/	/
CCN(CC)CCN(C(=O)c1ccc2ccccc2c1)c1nc2cc3c(cc2s1)OCO3	20	19	105	135*	21	/	116	5	100
CC(=O)Nc1ccc(S(=O)(=O)N(C)Cc2cnn(C)c2)cc1	8	-2	106	106	8	/	/	/	/
NS(=O)(=O)c1ccc(N=Nc2c(O)c(C(=O)O)cc3ccccc23)cc1	-261	28	65*[inhibitor]	69	-39	88	96	-4	98
CCN(CC(=O)Nc1ccc(NC(C)=O)cc1)C(=O)c1cc(-c2ccccc2Cl)nc2ccccc12	/	/	/	/	/	103	/	/	/
